≈ marks a conversion by molar mass, not a printed value.
Experiments:
Type in all cases: functional
Staphylococcus aureus [1] = test: Antibacterial activity against methicillin-susceptible Staphylococcus aureus clinical isolate by broth microdilution method
Summary of the method: (§1)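 MICs by CLSI broth microdilution in frozen trays pre-loaded with serial dilutions of each agent. Quality-control strains run in parallel: E. faecalis ATCC 29212 and ATCC 51299, S. aureus ATCC 29213, S. pneumoniae ATCC 49619. Comparator susceptibility categories follow CLSI breakpoints. Methicillin resistance in staphylococci assigned from the oxacillin MIC.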

Streptococcus sanguinis = test: Antibacterial activity against Streptococcus sanguinis clinical isolate by broth microdilution method
Summary of the method: (§2)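 MIC by CLSI broth microdilution in frozen microtiter trays holding serial dilutions of each agent, prepared from standard laboratory powders. E. faecalis ATCC 29212 and ATCC 51299, S. aureus ATCC 29213 and S. pneumoniae ATCC 49619 run in parallel as quality-control strains. Comparator susceptibility interpreted with CLSI breakpoints.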

Staphylococcus [2] = test: Antibacterial activity against methicillin-resistant coagulase-negative unspeciated Staphylococcus clinical isolate by broth microdilution method; summary of the method: as §1
Streptococcus agalactiae = test: Antibacterial activity against Streptococcus agalactiae clinical isolate by broth microdilution method; summary of the method: as §2
Mammaliicoccus sciuri [3] = test: Antibacterial activity against methicillin-resistant coagulase-negative Staphylococcus sciuri clinical isolate by broth microdilution method; summary of the method: as §1
Staphylococcus hominis [4] = test: Antibacterial activity against methicillin-susceptible coagulase-negative Staphylococcus hominis clinical isolate by broth microdilution method; summary of the method: as §1
[5] = test system: Staphylococcus haemolyticus; test: Antibacterial activity against methicillin-susceptible coagulase-negative Staphylococcus haemolyticus clinical isolate by broth microdilution method; summary of the method: as §1
Enterococcus faecalis [6] = test: Antibacterial activity against vancomycin- and teichoplanin-nonsusceptible Enterococcus faecalis clinical isolate by broth microdilution method; summary of the method: as §1
Streptococcus pneumoniae [7] = test: Antibacterial activity against penicillin resistant Streptococcus pneumoniae clinical isolate by broth microdilution method; summary of the method: as §1
Staphylococcus capitis [8] = test: Antibacterial activity against methicillin-resistant coagulase-negative Staphylococcus capitis clinical isolate by broth microdilution method; summary of the method: as §1
[9] = test system: Staphylococcus saprophyticus; test: Antibacterial activity against methicillin-susceptible coagulase-negative Staphylococcus saprophyticus clinical isolate by broth microdilution method; summary of the method: as §1
Streptococcus oralis = test: Antibacterial activity against Streptococcus oralis clinical isolate by broth microdilution method; summary of the method: as §2
Staphylococcus capitis [10] = test: Antibacterial activity against methicillin-susceptible coagulase-negative Staphylococcus capitis clinical isolate by broth microdilution method; summary of the method: as §1
Staphylococcus warneri [11] = test: Antibacterial activity against methicillin-resistant coagulase-negative Staphylococcus warneri clinical isolate by broth microdilution method; summary of the method: as §1
Staphylococcus simulans [12] = test: Antibacterial activity against methicillin-susceptible coagulase-negative Staphylococcus simulans clinical isolate by broth microdilution method; summary of the method: as §1
Staphylococcus [13] = test: Antibacterial activity against methicillin-susceptible coagulase-negative unspeciated Staphylococcus clinical isolate by broth microdilution method; summary of the method: as §1
Enterococcus faecium [14] = test: Antibacterial activity against vancomycin- and teichoplanin-nonsusceptible Enterococcus faecium clinical isolate by broth microdilution method; summary of the method: as §1
Staphylococcus cohnii [15] = test: Antibacterial activity against methicillin-susceptible coagulase-negative Staphylococcus cohnii clinical isolate by broth microdilution method; summary of the method: as §1
Mammaliicoccus sciuri [16] = test: Antibacterial activity against methicillin-susceptible coagulase-negative Staphylococcus sciuri clinical isolate by broth microdilution method; summary of the method: as §1
[17] = test system: Streptococcus intermedius; test: Antibacterial activity against Streptococcus intermedius clinical isolate by broth microdilution method; summary of the method: as §2
Streptococcus pneumoniae [18] = test: Antibacterial activity against penicillin intermediate Streptococcus pneumoniae clinical isolate by broth microdilution method; summary of the method: as §1
Staphylococcus warneri [19] = test: Antibacterial activity against methicillin-susceptible coagulase-negative Staphylococcus warneri clinical isolate by broth microdilution method; summary of the method: as §1
[20] = test system: Staphylococcus saprophyticus; test: Antibacterial activity against methicillin-resistant coagulase-negative Staphylococcus saprophyticus clinical isolate by broth microdilution method; summary of the method: as §1
Streptococcus mitis = test: Antibacterial activity against Streptococcus mitis clinical isolate by broth microdilution method; summary of the method: as §2
Enterococcus faecalis [21] = test: Antibacterial activity against vancomycin-susceptible Enterococcus faecalis clinical isolate by broth microdilution method; summary of the method: as §1
Staphylococcus hominis [22] = test: Antibacterial activity against methicillin-resistant coagulase-negative Staphylococcus hominis clinical isolate by broth microdilution method; summary of the method: as §1
[23] = test system: Streptococcus constellatus; test: Antibacterial activity against Streptococcus constellatus clinical isolate by broth microdilution method; summary of the method: as §2
[24] = test system: Staphylococcus epidermidis; test: Antibacterial activity against methicillin-resistant coagulase-negative Staphylococcus epidermidis clinical isolate by broth microdilution method; summary of the method: as §1
Staphylococcus xylosus [25] = test: Antibacterial activity against methicillin-susceptible coagulase-negative Staphylococcus xylosus clinical isolate by broth microdilution method; summary of the method: as §1
Enterococcus faecium [26] = test: Antibacterial activity against vancomycin-resistant and teichoplanin-susceptible Enterococcus faecium clinical isolate by broth microdilution method; summary of the method: as §1
[27] = test system: Staphylococcus epidermidis; test: Antibacterial activity against methicillin-susceptible coagulase-negative Staphylococcus epidermidis clinical isolate by broth microdilution method; summary of the method: as §1
Streptococcus equinus = test: Antibacterial activity against Streptococcus bovis clinical isolate by broth microdilution method; summary of the method: as §2
Enterococcus faecium [28] = test: Antibacterial activity against vancomycin-susceptible Enterococcus faecium clinical isolate by broth microdilution method; summary of the method: as §2
Streptococcus sp. = test: Antibacterial activity against Streptococcus sp. clinical isolate by broth microdilution method
Summary of the method: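 MIC by CLSI broth microdilution in frozen microtiter trays holding serial dilutions of each agent, prepared from standard laboratory powders. Comparator susceptibility interpreted with CLSI breakpoints.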

Streptococcus pneumoniae [29] = test: Antibacterial activity against penicillin susceptible Streptococcus pneumoniae clinical isolate by broth microdilution method; summary of the method: as §1
Staphylococcus xylosus [30] = test: Antibacterial activity against methicillin-resistant coagulase-negative Staphylococcus xylosus clinical isolate by broth microdilution method; summary of the method: as §1
Staphylococcus cohnii [31] = test: Antibacterial activity against methicillin-resistant coagulase-negative Staphylococcus cohnii clinical isolate by broth microdilution method; summary of the method: as §1
[32] = test system: Staphylococcus haemolyticus; test: Antibacterial activity against methicillin-resistant coagulase-negative Staphylococcus haemolyticus clinical isolate by broth microdilution method; summary of the method: as §1
Staphylococcus simulans [33] = test: Antibacterial activity against methicillin-resistant coagulase-negative Staphylococcus simulans clinical isolate by broth microdilution method; summary of the method: as §1
Staphylococcus aureus [34] = test: Antibacterial activity against methicillin-resistant Staphylococcus aureus clinical isolate by broth microdilution method; summary of the method: as §1

`CC(=O)NC[C@H]1CN(c2ccc(N3CCOCC3)c(F)c2)C(=O)O1` [LINEZOLID] gave an MIC50 (Staphylococcus aureus [1]) of 2 µg/mL (≈ 5.93 µM), an MIC90 (Staphylococcus aureus [1]) of 2 µg/mL (≈ 5.93 µM) and an MIC50 (Streptococcus sanguinis) of 1 µg/mL (≈ 2.96 µM). For the same compound, the MIC90 (Streptococcus sanguinis) was 1 µg/mL (≈ 2.96 µM), the MIC50 (Staphylococcus [2]) was 1 µg/mL (≈ 2.96 µM) and the MIC90 (Staphylococcus [2]) was 1 µg/mL (≈ 2.96 µM). It also gave an MIC50 (Streptococcus agalactiae) of 1 µg/mL (≈ 2.96 µM), an MIC90 (Streptococcus agalactiae) of 1 µg/mL (≈ 2.96 µM) and an MIC50 (Mammaliicoccus sciuri [3]) of 1 µg/mL (≈ 2.96 µM). The MIC90 (Mammaliicoccus sciuri [3]) was 1 µg/mL (≈ 2.96 µM), the MIC50 (Staphylococcus hominis [4]) was 1 µg/mL (≈ 2.96 µM) and the MIC90 (Staphylococcus hominis [4]) was 1 µg/mL (≈ 2.96 µM). For the same compound, the MIC50 [5] was 1 µg/mL (≈ 2.96 µM), the MIC90 [5] was 1 µg/mL (≈ 2.96 µM) and the MIC50 (Enterococcus faecalis [6]) was 1 µg/mL (≈ 2.96 µM). The MIC90 (Enterococcus faecalis [6]) was 2 µg/mL (≈ 5.93 µM), the MIC50 (Streptococcus pneumoniae [7]) was 1 µg/mL (≈ 2.96 µM) and the MIC90 (Streptococcus pneumoniae [7]) was 1 µg/mL (≈ 2.96 µM). It also gave an MIC50 (Staphylococcus capitis [8]) of 1 µg/mL (≈ 2.96 µM), an MIC90 (Staphylococcus capitis [8]) of 1 µg/mL (≈ 2.96 µM) and an MIC50 [9] of 1 µg/mL (≈ 2.96 µM). It also gave an MIC90 [9] of 1 µg/mL (≈ 2.96 µM), an MIC50 (Streptococcus oralis) of 1 µg/mL (≈ 2.96 µM) and an MIC90 (Streptococcus oralis) of 1 µg/mL (≈ 2.96 µM). It also gave an MIC50 (Staphylococcus capitis [10]) of 1 µg/mL (≈ 2.96 µM), an MIC90 (Staphylococcus capitis [10]) of 1 µg/mL (≈ 2.96 µM) and an MIC50 (Staphylococcus warneri [11]) of 1 µg/mL (≈ 2.96 µM). The MIC90 (Staphylococcus warneri [11]) was 1 µg/mL (≈ 2.96 µM), the MIC50 (Staphylococcus simulans [12]) was 1 µg/mL (≈ 2.96 µM) and the MIC90 (Staphylococcus simulans [12]) was 1 µg/mL (≈ 2.96 µM). For the same compound, the MIC50 (Staphylococcus [13]) was 1 µg/mL (≈ 2.96 µM), the MIC90 (Staphylococcus [13]) was 1 µg/mL (≈ 2.96 µM) and the MIC50 (Enterococcus faecium [14]) was 2 µg/mL (≈ 5.93 µM). The MIC90 (Enterococcus faecium [14]) was 2 µg/mL (≈ 5.93 µM), the MIC50 (Staphylococcus cohnii [15]) was 1 µg/mL (≈ 2.96 µM) and the MIC90 (Staphylococcus cohnii [15]) was 1 µg/mL (≈ 2.96 µM). It also gave an MIC50 (Mammaliicoccus sciuri [16]) of 1 µg/mL (≈ 2.96 µM), an MIC90 (Mammaliicoccus sciuri [16]) of 1 µg/mL (≈ 2.96 µM) and an MIC50 [17] of 1 µg/mL (≈ 2.96 µM). It also gave an MIC90 [17] of 1 µg/mL (≈ 2.96 µM), an MIC50 (Streptococcus pneumoniae [18]) of 1 µg/mL (≈ 2.96 µM) and an MIC90 (Streptococcus pneumoniae [18]) of 1 µg/mL (≈ 2.96 µM). The MIC50 (Staphylococcus warneri [19]) was 1 µg/mL (≈ 2.96 µM), the MIC90 (Staphylococcus warneri [19]) was 1 µg/mL (≈ 2.96 µM) and the MIC50 [20] was 1 µg/mL (≈ 2.96 µM). For the same compound, the MIC90 [20] was 1 µg/mL (≈ 2.96 µM), the MIC50 (Streptococcus mitis) was 1 µg/mL (≈ 2.96 µM) and the MIC90 (Streptococcus mitis) was 1 µg/mL (≈ 2.96 µM). It also gave an MIC50 (Enterococcus faecalis [21]) of 1 µg/mL (≈ 2.96 µM), an MIC90 (Enterococcus faecalis [21]) of 2 µg/mL (≈ 5.93 µM) and an MIC50 (Staphylococcus hominis [22]) of 1 µg/mL (≈ 2.96 µM). For the same compound, the MIC90 (Staphylococcus hominis [22]) was 1 µg/mL (≈ 2.96 µM), the MIC50 [23] was 1 µg/mL (≈ 2.96 µM) and the MIC90 [23] was 1 µg/mL (≈ 2.96 µM). The MIC50 [24] was 1 µg/mL (≈ 2.96 µM), the MIC90 [24] was 1 µg/mL (≈ 2.96 µM) and the MIC50 (Staphylococcus xylosus [25]) was 1 µg/mL (≈ 2.96 µM). For the same compound, the MIC90 (Staphylococcus xylosus [25]) was 1 µg/mL (≈ 2.96 µM), the MIC50 (Enterococcus faecium [26]) was 2 µg/mL (≈ 5.93 µM) and the MIC90 (Enterococcus faecium [26]) was 2 µg/mL (≈ 5.93 µM). The MIC50 [27] was 1 µg/mL (≈ 2.96 µM), the MIC90 [27] was 1 µg/mL (≈ 2.96 µM) and the MIC50 (Streptococcus equinus) was 1 µg/mL (≈ 2.96 µM). The MIC90 (Streptococcus equinus) was 1 µg/mL (≈ 2.96 µM), the MIC50 (Enterococcus faecium [28]) was 2 µg/mL (≈ 5.93 µM) and the MIC90 (Enterococcus faecium [28]) was 2 µg/mL (≈ 5.93 µM). The MIC (Streptococcus sp.) was ≤ 0.12 µg/mL, the MIC50 (Streptococcus pneumoniae [29]) was 1 µg/mL (≈ 2.96 µM) and the MIC90 (Streptococcus pneumoniae [29]) was 1 µg/mL (≈ 2.96 µM). It also gave an MIC50 (Staphylococcus xylosus [30]) of 1 µg/mL (≈ 2.96 µM), an MIC90 (Staphylococcus xylosus [30]) of 1 µg/mL (≈ 2.96 µM) and an MIC50 (Staphylococcus cohnii [31]) of 1 µg/mL (≈ 2.96 µM). It also gave an MIC90 (Staphylococcus cohnii [31]) of 1 µg/mL (≈ 2.96 µM), an MIC50 [32] of 1 µg/mL (≈ 2.96 µM) and an MIC90 [32] of 1 µg/mL (≈ 2.96 µM). It also gave an MIC50 (Staphylococcus simulans [33]) of 1 µg/mL (≈ 2.96 µM), an MIC90 (Staphylococcus simulans [33]) of 1 µg/mL (≈ 2.96 µM) and an MIC50 (Staphylococcus aureus [34]) of 2 µg/mL (≈ 5.93 µM). For the same compound, the MIC90 (Staphylococcus aureus [34]) was 2 µg/mL (≈ 5.93 µM).

— ChEMBL document CHEMBL1255376, “Comparative surveillance study of telavancin activity against recently collected gram-positive clinical isolates from across the United States” (2008)
